In ChEMBL document CHEMBL4513216, “Probing the Open Global Health Chemical Diversity Library for Multistage-Active Starting Points for Next-Generation Antimalarials” (ACS Infect Dis, 2020):

Experiment: Toxicity liver stage against HepG2, at 10uM
Format: cell-based
Set-up: test concentration 10 uM, cell line HepG2-A16-CD81EGFP
Conditions: human, HepG2-A16-CD81EGFP cells; read-out: INHIBITION
Procedure, shortened: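 Uninfected HepG2-A16-CD81EGFP cells, 3 × 10^3 per well, 1536-well, plated on prespotted compound at 10 μM final, parasite-free screening media added to match infected plates; puromycin 10 μM positive, DMSO 0.5% negative; run in parallel with 48 h PbLuc assay at 37 °C, 5% CO2; viability by CellTiter-Glo luminescence, normalized to controls.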

Row | Structure (SMILES) | cytotoxicity at 10 µM [%]
1 | CC(C)NC(=O)CCC(=O)N1CCC(c2noc3cc(F)ccc23)CC1 | 2.13
2 | Cc1cc(-c2nn3c(C4CCC4)nnc3s2)on1 | -5.65
3 | O=C(Nc1cccnc1)C1CN(C(=O)c2ccc3c(c2)OCO3)C1 | -11.7
4 | COc1ncc(NS(=O)(=O)c2cccc(C)c2)c(OC)n1 | 10.4
5 | Cc1c(Cl)cccc1S(=O)(=O)N1CCC(S(=O)(=O)c2nncn2C)CC1 | 1.06
6 | CC(=O)N1CCc2nc(N3CCCC3)nc(C)c2C1 | -0.567
7 | COc1ccc(CC(=O)N2CCc3nc(C(=O)N(C)C)sc3CC2)cc1 | 15.8
8 | Cc1noc(C[C@@H]2COC[C@H]3CN(C(=O)C4=CCCC4)C[C@@H]23)n1 | -0.91
9 | O=C(NCC1CCN(Cc2ccsc2)CC1)NC1CC1 | 6.82
10 | CN1CCC(C(=O)N2CCC(c3ccc4c(N)n[nH]c4n3)CC2)CC1 | 2.43
11 | CC1(C(=O)N2CCSCC2)CNCCO1 (stereo not given) | 4.79
12 | Cc1nn(C)c(C)c1-c1cncc(C2CCN(S(C)(=O)=O)CC2)n1 | 8.88
13 | COc1ccc(Cl)cc1CS(=O)(=O)Cc1noc(C)n1 | 2.32
14 | CC(c1ccncc1)N(C)C(=O)NCCOc1ccc(C#N)cc1 (stereo not given) | -15.5
15 | Cc1cc(C(=O)NC2CC(=O)N(C(C)C)C2=O)c(C)n1C(C)C (stereo not given) | -9.13
16 | CCSCCC(C)N(C)C(=O)c1ccc2nncn2c1 (stereo not given) | -5.4
17 | Cn1cc(S(=O)(=O)N2CCC(OCCCc3ccccc3)C2)cn1 (stereo not given) | 8.93
18 | O=C(NCC1(c2ccc(F)cc2)CCC1)N1CCC2(CCOCC2)C1 | 3.73
19 | CCN(C(=O)CNC1CCc2ncnn2C1)C1=CCCCC1 (stereo not given) | 0.701
20 | Cc1nc(C2(NCC(=O)NC(=O)NCc3cccs3)CCCCC2)no1 | -9.52
21 | CCC(=O)N1CCC2(C=C(C(=O)N3CCCC3)c3ccccc32)CC1 | -92.8
22 | Cc1cc(CN2CC[C@@H]3O[C@@H](c4nnc(C)o4)C[C@H]3C2)no1 | -103
23 | O=C(C1CCOC1)N1C[C@H]2CN(Cc3cccc(F)c3)C(=O)[C@H]2C1 (stereo not given in full) | -106
24 | O=C(O)c1cc(-c2ccncc2)cc(S(=O)(=O)N2CCSCC2)c1 | 3.26
25 | CS(=O)(=O)N1CCCn2nc(CNc3ncccn3)cc2C1 | 4.83
26 | CN1CC2(CCCN(Cc3nnc(-c4ccccc4)o3)CC2)OC1=O (stereo not given) | 0.184
27 | O=C(c1ccccc1C(F)(F)F)N1C[C@@H](CN2CCOCC2)[C@@H](CO)C1 | -3.7

Row | Structure (SMILES) | cytotoxicity at 10 µM [%]
28 | O=C(Nc1ccc(-c2ccn[nH]2)cc1)C1CCCN(Cc2ccoc2)C1 (stereo not given) | -0.16
29 | O=C(O)c1cccc(N2CCC(Oc3cccc(F)c3)CC2)n1 | -44.1
30 | COc1ccc2c(c1)C(C(=O)NCCN1CCOC1=O)CC(=O)N2 (stereo not given) | 8.68
31 | Cn1cnc2cc(C(=O)N3CCC(c4ccccc4C(=O)O)C3)cnc21 (stereo not given) | -8.98
32 | Cc1ccc2c(-c3nc4c([nH]3)CCNC4C(=O)O)cccc2n1 (stereo not given) | -3.15
33 | CS(=O)(=O)NC1CCN(C(=O)c2coc(CN3CCOCC3)c2)CC1 | 3.54
34 | CCN1CCC(Cn2ccc3c(OC)c(OC)ccc3c2=O)C1 (stereo not given) | -4.7
35 | O=C(CCn1cccc1)N1CCc2[nH]nc(COc3ccccc3)c2C1 | 7.54
36 | CN1CCC(N(C)C[C@H]2CC[C@@H](Cc3cccc(O)c3)O2)CC1 | -12.2
37 | Cc1cc2cccc(C(=O)N3CC[C@@H](N)[C@H](O)C3)c2o1 | -0.193
38 | Cc1cc(C)c2nc(CN3CCC(CN)CC3)cc(O)c2c1 | 2.55
39 | CN(C)CCN(C)C1CCN(C(C(=O)O)c2ccc(F)c(Cl)c2)CC1 (stereo not given) | 2.95
40 | CCOCc1nc(CSc2ccncc2)n(C2CCN(C)CC2)n1 | -1.45
41 | CC(=O)CCCC(=O)N(Cc1ccsc1)CC(C)C | -50.3
42 | CCc1ccccc1-c1cc(OC)nc(N)n1 | -3.3
43 | Cc1ncc(CN2CCC(CNS(=O)(=O)C3CC3)C2)cn1 (stereo not given) | 2.84
44 | CN(C)C1CCCN(Cc2cccc(Cn3cccn3)c2)CC1 (stereo not given) | -12.6
45 | Cn1cccc1-c1cc(C(=O)NCCCc2csc(N)n2)[nH]n1 | -8.9
46 | CC1(COc2ccccc2)NCCc2[nH]cnc21 (stereo not given) | -0.254
47 | c1csc(CCC2CCCCN2Cc2noc(C3CC3)n2)c1 (stereo not given) | 0.562
48 | O=C(O)C(c1ccc2c(c1)OCO2)N1CCCC1 (stereo not given) | -3.04
49 | CCNC(=O)N1CCN(Cc2nc3ccccc3[nH]2)[C@@H]2CS(=O)(=O)C[C@@H]21 | 14.1
50 | CN(C)C(=O)C1CCN(Cn2nc(-c3ccc(F)cc3)oc2=O)CC1 | -2.06
51 | O=C(Cc1ccccc1)NCCNCc1cccc(O)c1 | -0.206
52 | Cn1c(C2CC2)nc2c1CCN(Cc1nc(Cc3ccccc3)no1)C2 | -6.37
53 | Cc1cnn(CC(C)NCc2nc(-c3cccs3)no2)c1 (stereo not given) | -7.64
54 | COc1cc(C(=O)NS(=O)(=O)c2cccc(C#N)c2)cc(OC)c1Br | -9.67

Row | Structure (SMILES) | cytotoxicity at 10 µM [%]
55 | Cc1cnn(CCNCc2csc(-c3ccccc3)n2)c1 | -9.48
56 | CCOC(=O)CN(C)C1CCc2ccccc21 (stereo not given) | 0.367
57 | Cc1cc(NC(=O)CCN2CCCCC2Cn2cccn2)no1 (stereo not given) | 2.14
58 | Cc1nc(C2CCCN2C(=O)CCOCc2ccccc2)no1 (stereo not given) | -2.4
59 | Cc1nn(C)c(Cl)c1C1CCCN1C(=O)c1cnn(C)c1C1CC1 (stereo not given) | 1.99
60 | CNC(=O)c1ccc(C(=O)N2CCCC(n3cc(C)cn3)C2)cn1 (stereo not given) | -0.884
61 | Cc1noc(C)c1CN(C)C(=O)NC1CCN(C2CC2)CC1 | -10.1
62 | Cc1cnc(CN(C)C2CCN(CC(=O)Nc3c(C)n[nH]c3C)C2)o1 (stereo not given) | -6.38
63 | CN(C)c1ncccc1CNS(=O)(=O)c1ccccc1F | -4.81
64 | CC(C)(C)c1cn2nc(N3CCC[C@@H]3CO)sc2n1 | 3.64
65 | COCCN1C(=O)CCC12CCC(NCc1cccnc1OC)CC2 (stereo not given) | 8.64
66 | CN(C)CCn1c2c(ccc1=O)CC(NCc1cccnc1)CC2 (stereo not given) | 14.4
67 | CNC(=O)[C@@H]1C[C@H]2CN(Cc3ccc(C)s3)C[C@H]2N1C(C)=O | 2.76
68 | Cc1ccc(C(=O)N2CCC3(CCN(C(=O)c4cccnc4)C3)CC2)o1 | 0.101
69 | CC(=O)N1CCC2(CC1)COCCN2Cc1ccc(F)cc1 | 5.69
70 | O=C(c1c[nH]cn1)N1CCC(F)(F)C2(CCN(c3ccccn3)C2)C1 (stereo not given) | 11
71 | CC1c2ncc(CN3CCN(C)CC3)n2CCN1Cc1cccnc1 (stereo not given) | -2.12
72 | Cc1cccc(CN2Cc3[nH]nc(COc4cccnc4)c3C2)n1 | 0.288
73 | CCS(=O)(=O)N1CCC2(CCN(Cc3cccc(OC)c3)CC2)CC1 | 2.5
74 | Cc1cccc(N2CC3(CCN(S(=O)(=O)C4CC4)C3)C2)n1 | 3.86
75 | CC(=O)N1CCC2(CC1)CN(C(=O)c1cccnc1)c1ccc(F)cc12 | -108
76 | COCCN1CCOCC12CCN(Cc1ccn(C)n1)CC2 | -3.39
77 | CCC1=N[C@@]2(CC[C@@H]3CN(Cc4ccc(C)cc4)C[C@@H]32)C(=O)N1C | -95
78 | CNC(=O)[C@@H](c1ccccc1)N1CCC[C@H]1C(=O)NCc1ccccn1 | 5.62
79 | COCCN1CCC2(CC1)CN(C(=O)C1CC1)c1ccc(F)cc12 | -0.213
80 | c1cnc(N2CCOC3(CCN(CC4CCCCC4)CC3)C2)nc1 | 0.256
